In ChEMBL document CHEMBL4196040, “Discovery of carbazole carboxamides as novel RORγt inverse agonists” (Eur J Med Chem, 2018):

Key:
[1] = biological target: T1, Nuclear receptor ROR-gamma (Homo sapiens, UniProt P51449); assay: Inverse agonist activity at APC-labeled RORgammat LBD (unknown origin) assessed as inhibition of N-(2-chloro-6-fluorobenzyl)-N-((20-methoxy-[1,10-biphenyl]-4-yl)methyl)benzenesulfonamide -induced co-activator europium-labeled SRC1 peptide recruitment after 1 hr by LANCE-FRET assay
T1 sequence (P51449 whole entry): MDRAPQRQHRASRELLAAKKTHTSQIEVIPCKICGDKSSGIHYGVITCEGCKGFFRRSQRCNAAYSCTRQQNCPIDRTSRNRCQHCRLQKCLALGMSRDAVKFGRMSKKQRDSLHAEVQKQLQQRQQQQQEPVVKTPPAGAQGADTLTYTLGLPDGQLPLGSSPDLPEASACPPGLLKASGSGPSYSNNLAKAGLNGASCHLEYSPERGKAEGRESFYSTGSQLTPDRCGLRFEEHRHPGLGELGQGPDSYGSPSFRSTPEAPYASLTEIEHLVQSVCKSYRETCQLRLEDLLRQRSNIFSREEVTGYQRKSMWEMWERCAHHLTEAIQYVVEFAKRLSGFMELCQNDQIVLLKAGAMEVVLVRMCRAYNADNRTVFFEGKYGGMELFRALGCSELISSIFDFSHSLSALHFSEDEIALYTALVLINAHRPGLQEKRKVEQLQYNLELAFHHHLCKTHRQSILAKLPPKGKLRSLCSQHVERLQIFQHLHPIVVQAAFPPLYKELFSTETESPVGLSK

[2] = Inhibition of mouse splenocytes-derived CD4+ Th17 cell differentiation assessed as reduction in IL-17 production at 0.3 uM by flow cytometry relative to control; type: functional
In short: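 CD4+ T cells were taken from mouse splenocytes by negative selection and skewed to Th17 over 4 days with anti-CD3 0.25 μg/mL, anti-CD28 1 μg/mL, anti-IFN-γ and anti-IL-4 2 μg/mL each, TGF-β 5 ng/mL and IL-6 20 ng/mL. Compound or DMSO was added on day 0. IL-17+ CD4+ cells were measured by intracellular staining and flow cytometry.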

[3] = Intrinsic clearance in mouse liver microsomes; type: ADME, microsome
[4] = biological target: T2, Nuclear receptor ROR-gamma (Homo sapiens) (UniProt P51449); assay: Agonist activity at APC-labeled RORgammat LBD (unknown origin) assessed as co-activator europium-labeled SRC1 peptide recruitment after 1 hr by LANCE-FRET assay relative to control
T2 sequence (whole entry): T1 sequence (P51449 whole entry)

CCn1c(C)c(C)c2cc(C(=O)NCc3ccc(S(=O)(=O)CC)cc3)ccc21
IC50 ([1]; read-out: IC50): 914 nM

CCn1c2ccc(F)cc2c2cc(C(=O)NCc3ccc(S(=O)(=O)CC)cc3)ccc21
IC50 ([1]; read-out: IC50): 156 nM | inhibition at 0.3 µM [2]: 45.9% | CLint [3]: 0.348 mL/min/g

CCS(=O)(=O)c1ccc(CNC(=O)c2ccc3c(c2)c2ccccc2n3CC2CCCCC2)cc1
IC50 ([1]; read-out: IC50): 33.5 nM | Emax [4]: 54%

CCn1c2ccccc2c2cc(NC(=O)NCc3ccc(S(=O)(=O)CC)cc3)ccc21
IC50 ([1]; read-out: IC50): 16200 nM

CCS(=O)(=O)c1ccc(CNC(=O)c2ccc3c(c2)c2ccccc2n3CC2CCC2)cc1
IC50 ([1]; read-out: IC50): 54.9 nM

CCS(=O)(=O)c1ccc(CNC(=O)c2ccc3c(c2)c2ccccc2n3C(C)C)cc1
IC50 ([1]; read-out: IC50): 358 nM

CCn1c2ccccc2c2cc(C(=O)NCC(C)NC(=O)Cc3ccc(S(=O)(=O)CC)cc3)ccc21 (centres undefined)
IC50 [1]: Not Active

CCS(=O)(=O)c1ccc(CNC(=O)c2ccc3[nH]c4ccccc4c3c2)cc1
IC50 ([1]; read-out: IC50): 5400 nM

CCn1c2ccccc2c2cc(C(=O)NCc3ccc(S(=O)(=O)CC)cn3)ccc21
IC50 ([1]; read-out: IC50): 1220 nM

CCn1c2ccc(Cl)cc2c2cc(C(=O)NCc3ccc(S(=O)(=O)CC)cc3)ccc21
IC50 ([1]; read-out: IC50): 58.5 nM | inhibition at 0.3 µM [2]: 58.8% | CLint [3]: 0.197 mL/min/g

CCS(=O)(=O)c1ccc(CNC(=O)c2ccc3c(c2)c2ccccc2n3C)cc1
IC50 ([1]; read-out: IC50): 566 nM

CCCS(=O)(=O)c1ccc(CNC(=O)c2ccc3c(c2)c2ccccc2n3CC)cc1
IC50 ([1]; read-out: IC50): 1450 nM

CCS(=O)(=O)c1ccc(CNC(=O)c2ccc3c(c2)c2ccccc2n3CC(C)C)cc1
IC50 ([1]; read-out: IC50): 69.6 nM

CCn1c2ccc(C)cc2c2cc(C(=O)NCc3ccc(S(=O)(=O)CC)cc3)ccc21
IC50 ([1]; read-out: IC50): 47.8 nM | inhibition at 0.3 µM [2]: 43.6% | CLint [3]: 0.368 mL/min/g

CCn1c2c(c3cc(C(=O)NCc4ccc(S(=O)(=O)CC)cc4)ccc31)CCCC2
IC50 ([1]; read-out: IC50): 426 nM

CCn1c2ccccc2c2cc(C(=O)NCc3ccc(S(=O)(=O)CC)cc3)ccc21
IC50 ([1]; read-out: IC50): 167 nM | inhibition at 0.3 µM [2]: 40% | CLint [3]: 0.305 mL/min/g

CCn1c2c(c3cc(C(=O)NCc4ccc(S(=O)(=O)CC)cc4)ccc31)CCC2
IC50 ([1]; read-out: IC50): 1320 nM

CCn1c2ccccc2c2cc(C(=O)NCc3ccc(S(=O)(=O)NC)cc3)ccc21
IC50 ([1]; read-out: IC50): 313 nM

CCn1c2ccc(C(=O)NCc3ccc(S(=O)(=O)CC)cc3)cc2c2ncccc21
IC50 ([1]; read-out: IC50): 3000 nM

CCn1c2ccccc2c2cc(C(=O)NCc3ccc(S(C)(=O)=O)cc3)ccc21
IC50 ([1]; read-out: IC50): 1100 nM

CCn1ccc2cc(C(=O)NCc3ccc(S(=O)(=O)CC)cc3)ccc21
IC50 ([1]; read-out: IC50): 5160 nM

CCn1c2ccccc2c2cc(NC(=O)Cc3ccc(S(=O)(=O)CC)cc3)ccc21
IC50 ([1]; read-out: IC50): 170 nM

CCn1c2ccccc2c2cc(NC(=O)CNC(=O)Cc3ccc(S(=O)(=O)CC)cc3)ccc21
IC50 ([1]; read-out: IC50): 7670 nM

CCS(=O)(=O)c1ccc(CNC(=O)c2ccc3c(c2)c2ccccc2n3CC2CC2)cc1
IC50 ([1]; read-out: IC50): 81.9 nM

CCCn1c2ccccc2c2cc(C(=O)NCc3ccc(S(=O)(=O)CC)cc3)ccc21
IC50 ([1]; read-out: IC50): 138 nM
